Measurements collected from several papers.
Compare with care: the assays were run in different laboratories.
Target: Tau-tubulin kinase 1 (TTBK1, Homo sapiens, UniProt Q5TCY1)
Observed: enzyme activity
Mode: inhibitor

SMILES	test	setting	measurement	value
O=C(Nc1cnn(-c2csc(C(=O)NC3COC3)c2)c1)Nc1c(F)cccc1Cl		5 µM	remaining activity	82.3%
COc1cc(/C=C/C(=O)CC(=O)/C=C/c2ccc(O)c(OC)c2)ccc1O		1 µM	activity vs control	102%
CN1CC(Oc2cnc(C#N)cc2-c2ccn3nc(NC(=O)C4CC4)cc3c2)C1		1 µM	inhibition	1%
Cc1sc(C(=O)NC2COC2)cc1-n1cc(NC(=O)Nc2c(F)cccc2Cl)cn1		10 µM	remaining activity	113%
Cc1ccc(C(=O)NCc2ccsc2)cc1C#Cc1cn(C(C)C)c2ncnc(N)c12		1 µM	activity vs control	104%
COc1cc(Nc2cnc(C#N)c(O[C@H](C)CN(C)C)n2)ncc1-c1cnn(C)c1	radiometric	1 µM	remaining activity	98%
CC(C)(O)[C@H]1CC[C@H](Nc2ccc3ncc(-c4cccc(C(F)(F)F)c4)n3n2)CC1		1 µM	remaining activity	95.8%
COc1cc(Cl)c(C(=O)N[C@@H](CN[C@H]2CC[C@@H](N)CC2)Cc2ccc(C#N)cc2)cc1-c1ccc(CN[C@H](C)c2ccc(C)cc2)o1		1 µM	remaining activity	99%
